Results: ChEMBL document CHEMBL1127826, “Inhibitors of acyl-CoA:cholesterol acyltransferase (ACAT). 7. Development of a series of substituted N-phenyl-N'-[(1-phenylcyclopentyl)methyl]ureas with enhanced hypocholesterolemic activity” (J Med Chem, 1994)

Experiments:
Rattus norvegicus [1] = species: Rattus norvegicus; assay: Percent change in total cholesterol in peanut oil (5.5%)-, cholic acid (0.3%)-, Cholesterol (1.5%)-fed rats after a single dose.; assay type: functional
Procedure, shortened: (§1)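 Male Sprague-Dawley rats (200-225 g), n=5-7/group, given a single oral dose at 4 p.m. as a suspension in 1.5% CMC/0.2% Tween-20 in water (50 mg/kg); controls received vehicle alone. The rats then had free access to chow with peanut oil, cholesterol and cholic acid. At 8 a.m. next day they were bled by cardiac puncture under ether, and serum total cholesterol was measured as % change versus controls (unpaired two-tailed t-test).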

[2] = molecular target: T1, Acyl-CoA:cholesterol acyltransferase (Oryctolagus cuniculus, UniProt Q95214); assay: Tested for in vitro inhibition against Acyl coenzyme A:cholesterol acyltransferase of intestinal microsomes in cholesterol-fed rabbits; parameters: species or system Microsome
T1 sequence (Q95214 whole entry): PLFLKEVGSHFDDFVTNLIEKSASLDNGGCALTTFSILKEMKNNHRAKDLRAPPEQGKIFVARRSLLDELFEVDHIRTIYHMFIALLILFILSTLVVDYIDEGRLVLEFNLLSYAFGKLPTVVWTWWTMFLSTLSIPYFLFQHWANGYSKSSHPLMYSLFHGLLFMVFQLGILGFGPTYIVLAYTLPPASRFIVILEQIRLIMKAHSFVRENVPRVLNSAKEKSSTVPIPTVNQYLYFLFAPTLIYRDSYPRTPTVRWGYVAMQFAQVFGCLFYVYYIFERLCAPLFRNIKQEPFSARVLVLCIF
Procedure, shortened: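 Microsomes were prepared from intestine of cholesterol-fed rabbits. ACAT activity was measured using [1-14C]oleoyl-CoA as substrate. Each determination was run in triplicate.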

Rattus norvegicus [3] = species: Rattus norvegicus; assay: Percent change in total cholesterol in peanut oil (5.5%) - cholic acid (0.3%) - Cholesterol (1.5%) fed rats after a single dose; assay type: functional; procedure, shortened: as §1

CC(C)c1cccc(C(C)C)c1NC(=O)NCC1(c2ccc(N)cc2)CCCC1
Delta TC (Rattus norvegicus [1]): -76% | IC50 [2]: 29 nM

CC(C)c1cccc(C(C)C)c1NC(=O)NCC1(c2cc(C(F)(F)F)cc(C(F)(F)F)c2)CCCC1
IC50 [2]: 57 nM | Delta TC (Rattus norvegicus [3]): -32%

CC(C)c1cccc(C(C)C)c1NC(=O)NCC1(c2cccc(OCc3ccccc3)c2)CCCC1
Delta TC (Rattus norvegicus [1]): -73% | IC50 [2]: 30 nM

COC(=O)c1cccc(C2(CNC(=O)Nc3c(C(C)C)cccc3C(C)C)CCCC2)c1
Delta TC (Rattus norvegicus [1]): -51% | IC50 [2]: 34 nM

COc1cccc(C2(CNC(=O)Nc3c(C(C)C)cccc3C(C)C)CCCC2)c1
Delta TC (Rattus norvegicus [1]): -42% | IC50 [2]: 13 nM

CC(C)c1ccc(C2(CNC(=O)Nc3c(C(C)C)cccc3C(C)C)CCCC2)cc1
IC50 [2]: 48 nM | Delta TC (Rattus norvegicus [3]): -63%

COc1ccc(C2(CNC(=O)Nc3c(C(C)C)cccc3C(C)C)CCCC2)cc1
Delta TC (Rattus norvegicus [1]): -41% | IC50 [2]: 31 nM

CC(C)c1cccc(C(C)C)c1NC(=O)NCC1(c2ccc(CC(C)(C)C)cc2)CCCC1
IC50 [2]: 159 nM | Delta TC (Rattus norvegicus [3]): -53%

CC(C)c1cccc(C(C)C)c1NC(=O)NCC1(c2ccc(C(C)(C)C)cc2)CCCC1
IC50 [2]: 63 nM | Delta TC (Rattus norvegicus [3]): -48%

Cc1ccccc1C1(CNC(=O)Nc2c(C(C)C)cccc2C(C)C)CCCC1
IC50 [2]: 17 nM | Delta TC (Rattus norvegicus [3]): -73%

CC(C)c1cccc(C(C)C)c1NC(=O)NCC1(c2ccc(Cl)cc2)CCCC1
IC50 [2]: 32 nM | Delta TC (Rattus norvegicus [3]): -64%

Cc1ccc(C2(CNC(=O)Nc3c(C(C)C)cccc3C(C)C)CCCC2)c(C)c1
IC50 [2]: 50 nM | Delta TC (Rattus norvegicus [3]): -50%

CC(C)c1cccc(C(C)C)c1NC(=O)NCC1(c2ccc(C(=O)O)cc2)CCCC1
Delta TC (Rattus norvegicus [1]): -8% | IC50 [2]: 3100 nM

CC(C)c1cccc(C(C)C)c1NC(=O)NCC1(c2ccc([N+](=O)[O-])cc2)CCCC1
IC50 [2]: 131 nM

CC(C)c1cccc(C(C)C)c1NC(=O)NCC1(c2ccc(N(CCO)CCO)cc2)CCCC1
Delta TC (Rattus norvegicus [1]): -50% | IC50 [2]: 21 nM

Cc1cc(C)c(C2(CNC(=O)Nc3c(C(C)C)cccc3C(C)C)CCCC2)c(C)c1
IC50 [2]: 56 nM | Delta TC (Rattus norvegicus [3]): -24%

CC(C)c1cccc(C(C)C)c1NC(=O)NCC1(c2cccc(N(C)C)c2)CCCC1
Delta TC (Rattus norvegicus [1]): -63% | IC50 [2]: 33 nM

CC(C)c1cccc(C(C)C)c1NC(=O)NCC1(c2ccc(C(F)(F)F)cc2)CCCC1
IC50 [2]: 66 nM | Delta TC (Rattus norvegicus [3]): -39%

CC(C)c1cccc(C(C)C)c1NC(=O)NCC1(c2ccc(OCc3ccccc3)cc2)CCCC1
Delta TC (Rattus norvegicus [1]): -33% | IC50 [2]: 34 nM

CC(C)c1cccc(C(C)C)c1NC(=O)NCC1(c2ccc(O)cc2)CCCC1
Delta TC (Rattus norvegicus [1]): -31% | IC50 [2]: 42 nM

CC(C)c1cccc(C(C)C)c1NC(=O)NCC1(c2cccc([N+](=O)[O-])c2)CCCC1
Delta TC (Rattus norvegicus [1]): -51% | IC50 [2]: 51 nM

CC(C)c1cccc(C(C)C)c1NC(=O)NCC1(c2ccc(CO)cc2)CCCC1
Delta TC (Rattus norvegicus [1]): 19%

COc1ccccc1C1(CNC(=O)Nc2c(C(C)C)cccc2C(C)C)CCCC1
Delta TC (Rattus norvegicus [1]): -53% | IC50 [2]: 23 nM

CC(C)c1cccc(C(C)C)c1NC(=O)NCC1(c2ccc(NCCO)cc2)CCCC1
Delta TC (Rattus norvegicus [1]): -63% | IC50 [2]: 25 nM

CC(C)c1cccc(C(C)C)c1NC(=O)NCC1(c2ccccc2N)CCCC1
Delta TC (Rattus norvegicus [1]): -58% | IC50 [2]: 140 nM

CC(C)c1cccc(C(C)C)c1NC(=O)NCC1(c2cccc(CO)c2)CCCC1
Delta TC (Rattus norvegicus [1]): -40% | IC50 [2]: 15 nM

CC(C)c1cccc(C(C)C)c1NC(=O)NCC1(c2ccc(N(C)C)cc2C(F)(F)F)CCCC1
IC50 [2]: 50 nM

COC(=O)c1ccc(C2(CNC(=O)Nc3c(C(C)C)cccc3C(C)C)CCCC2)cc1
Delta TC (Rattus norvegicus [1]): -3% | IC50 [2]: 360 nM

CC(C)c1cccc(C(C)C)c1NC(=O)NCC1(c2cccc(N)c2)CCCC1
Delta TC (Rattus norvegicus [1]): -75% | IC50 [2]: 21 nM

CC(C)c1cccc(C(C)C)c1NC(=O)NCC1(c2cccc(C(=O)O)c2)CCCC1
Delta TC (Rattus norvegicus [1]): -40% | IC50 [2]: 620 nM

CC(C)c1cccc(C(C)C)c1NC(=O)NCC1(c2ccccc2[N+](=O)[O-])CCCC1
Delta TC (Rattus norvegicus [1]): -45% | IC50 [2]: 27 nM
